Results from different studies.
Protocols differ between the studies behind these lines.
Target: Sodium-dependent dopamine transporter (SLC6A3, Homo sapiens, UniProt Q01959)

The EC50 of `CN[C@@H](C)C(=O)c1ccccc1` is reported as 0.24 µM (calcium signal; agonist; fluorescence).
`Fc1ccccc1C(Cc1ccccc1)N1CCCC1` (stereo not shown) has a Ki of 0.327 µM (ligand displacement; radioligand).
`CN1[C@H]2CC[C@@H]1[C@@H](c1cc(-c3ccccc3)no1)[C@H](OC(c1ccc(F)cc1)c1ccc(F)cc1)C2` gave a Ki of 0.028 µM (ligand displacement; radioligand).
`CCC[C@@H](C(=O)c1ccc(C)cc1)N1CCCC1` has an IC50 of 0.0062 µM (transporter uptake; inhibitor; radiometric).
The Ki of `C[C@@H](CN1CCC(Cc2ccccc2)CC1)[C@@H](O)c1ccc(O)cc1` (relative stereo) is reported as 6 µM (ligand displacement; radioligand).
The Ki of `CC(NCc1ccccc1)C(=O)c1ccc2c(c1)OCO2` (stereo not shown) is reported as less than 0.1 µM (ligand displacement; radioligand).
The Ki of `CNc1nc2cc(OCCCCN3CCN(c4cccc(Cl)c4Cl)CC3)ccc2s1` is reported as 2.8 µM (ligand displacement; radioligand).
With `NCCc1ccc(Oc2ccc(O)cc2)c(I)c1` the IC50 was 0.8 µM (ligand displacement; radioligand).
The EC50 of `CNC(C)(C)C(=O)c1ccccc1` is reported as 0.59 µM (calcium signal; agonist; fluorescence).
`CN[C@]1(c2ccccc2Cl)CCCCC1=O` has an IC50 of greater than 100 µM (ligand displacement; radioligand).
